Bioassay records from PubChem BioAssay.
DDE Tn6 FP inh: inhibitors of Tn6 peptide binding to human fibrin DD(E) | P02675 | Fibrin DD(E) TRITC-Tn6 fluorescence polarization displacement | hit rate 0.21% among 370,000 | inhibition, % at 8.3 µM | AID 720509;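 active = inhibition above a per-campaign cutoff: mean of compounds within control limits plus 3 SD, cut at about 15% in these data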;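 note: 0% = median of all compound wells on the plate and 100% = blocking peptide control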
CRFR2-BP antag: CRF-BP/CRF-R2 complex antagonism; HEK293 CRF-R2/CRF-BP, CRF-induced calcium fluorescence; inhibition, % at 11.8 µM; hit rate 0.59% among 350,000; AID 588475;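 active = inhibition of the ligand-induced calcium signal above about 50% at the single tested concentration, limit read from the data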
NRP1-CendR mod: NRP-1/CendR interaction modulation; O14786; FAM-RPARPAR peptide binding to NRP-1, fluorescence polarization; inhibition, % at 25 µM; hit rate 0.85% among 360,000; AID 602438;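 active = inhibition or corrected inhibition above about 18%, plus a signal ratio from 0.5 to 1.5, limit read from the data, passing the limit was not always enough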
KLK7 zymogen act: activates the human kallikrein-7 zymogen. P49862. purified proKLK7, EDANS-DABCYL substrate fluorescence; 100% is mature enzyme control, 0% vehicle. activation, % at 7 µM. hit rate 0.9% among 370,000. AID 652039;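 active = activation above the mean of all tested compounds plus 3 SD, computed per campaign excluding outliers beyond control limits, cut at about 13% in these data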
Target sequence (P49862 whole entry, looked up): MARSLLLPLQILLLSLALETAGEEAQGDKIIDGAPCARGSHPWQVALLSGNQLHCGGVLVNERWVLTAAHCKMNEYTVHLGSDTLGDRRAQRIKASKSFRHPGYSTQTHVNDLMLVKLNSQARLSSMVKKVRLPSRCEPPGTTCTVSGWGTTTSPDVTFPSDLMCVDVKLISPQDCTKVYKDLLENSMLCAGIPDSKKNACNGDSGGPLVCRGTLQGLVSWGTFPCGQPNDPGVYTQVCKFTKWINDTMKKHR
CRFBP-R2 agonist: agonists of human CRF-binding protein/CRF-R2 receptor complex | HEK293 CRF-R2/CRF-BP, calcium dye fluorescence (FLIPR); percent of saturating CRF peptide response | activation, % at 13.2 µM | hit rate 0.46% among 350,000 | AID 588473;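 active = activation of at least 50%, plus an integration ratio under a set limit after plate pattern correction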;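 note: plate controls were neutral control wells without compound for no effect and CRF at EC100 for full effect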
DDE Tn7 FP inh: disrupts Tn7 cyclic peptide binding to fibrin D-Dimer-E complex; P02675; FP displacement of FITC-Tn7 peptide from fibrin DD(E); 0% = median of compound wells per plate; inhibition, % at 8.3 µM; hit rate 0.13% among 370,000;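 active = inhibition above the mean of compounds falling within the control limits plus 3 SD of them, cut at about 14% in these data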;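 note: 0% = plate median of compound wells and 100% = 10 µM Aha-Tn7 peptide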
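Assay system: Human fibrin DD(E) protein | Medium: Tris buffer with calcium and detergent, pH 7.8 | Reagent: 0.1 µM fluorescent Tn7 | Compound dosing: Single point at 8.3 µM | Times: 10 min preincubation, 3 h with tracer, room temperature | Detection: Fluorescence polarization of the labelled Tn7 tracer | Controls: Aha-Tn7 high control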
* marks the source's active call; other numbers are inactive results; x = no result shown. Hits are enriched below; roughly 2.9% of the tested compounds scored in any of these assays.

SMILES	DDE Tn6 FP inh	CRFR2-BP antag	NRP1-CendR mod	KLK7 zymogen act	CRFBP-R2 agonist	DDE Tn7 FP inh
O=C1OC(c2ccc3ccccc3c2O)(c2ccc3ccccc3c2O)c2ccccc21	-9	-8	26*	-2	9	-2
C=CCN1C(=O)[C@H](CC(=O)NCC23CC4CC(CC(C4)C2)C3)[C@@]2(C(=O)OCC)CCCC=C12	-11	x	x	0	x	-3
COc1cc(C)c(C2NC(=O)c3ccccc3N2)cc1C (stereo not drawn)	-5	-20	-7	5	0	5
Oc1ccc(O)c(Cc2nc3ccccc3s2)c1	4	53*	3	-1	0	8
CC(=O)Nc1ccc(-c2ccnc3c2CC(C(=O)Nc2cccnc2)O3)cc1 (stereo not drawn)	-2	x	27*	0	x	-4
CC1CCN(C(=O)CSc2nncn2C)CC1	1	1	48*	0	0	2
Cc1ccc(S(=O)(=O)N2CCCCC2)cc1NC(=O)Cn1ncc(Cl)c(Cl)c1=O	5	-9	-8	0	0	-6
C[C@@H]1CN(c2ccc(N3CCN(C(=O)OC(C)(C)C)C[C@H]3C)cc2C#N)CCN1Cc1ccccc1	-12	x	x	-8	x	-2
CCN1CC2=C(OC(N)=C(C#N)C2c2cccs2)/C(=C/c2cccs2)C1 (stereo not drawn)	5	-6	-27	-1	5	-1
CC(Nc1nc(-c2ccc(F)cc2)cs1)c1nc2cc(C(F)(F)F)ccc2n1CCOCCO (stereo not drawn)	2	-1	28*	0	1	4
COc1ccc(/C(C#N)=C/c2cccnc2)cc1	-1	x	19*	6	x	-9
NC1=C(Br)C(=O)c2ccccc2C1=O	1	7	4	1	1	0
Cc1ccc(F)cc1C(=O)N(Cc1ccccn1)CC1CCCO1 (stereo not drawn)	4	x	x	0	x	-8
CCOC(=O)C1(CC2CCCCO2)CCN(Cc2nccn2-c2ccc(OC)cc2)CC1 (stereo not drawn)	0	52*	-1	0	-3	9
CCC(=O)NC(=S)Nc1ccccc1OC	3	16	1	0	2	-6
Cc1ccc(NC(=O)C2CCCN(c3nnc(-n4cccc4)s3)C2)cc1C (stereo not drawn)	-5	x	x	-1	x	-1
Cc1cc(C)cc(-n2c(C)cc(C(=S)N3CCOCC3)c2C)c1	-1	57*	1	0	-2	2
Cc1ccc2c(c1)N(CCCC(=O)NCc1c(F)cccc1F)C(=O)CO2	4	x	x	0	x	9
CCc1cccc(NC(=S)N(CCCN2CCOCC2)C(C)c2cc3cccc(OC)c3o2)c1 (stereo not drawn)	5	77*	-6	0	-1	12
O=C(COc1cc(Cl)c(Cl)cc1Cl)Nc1ccc([N+](=O)[O-])cc1Cl	4	-31	24*	0	-1	-5
Cc1ccc(/C=C(\CCC(=O)O)c2nc3ccccc3s2)cc1[N+](=O)[O-]	-10	5	-21	0	-1	0
O=c1ccc2cccc([N+](=O)[O-])c2[nH]1	-3	x	22*	0	x	3
O=c1[nH][nH]c(C(F)(F)F)c1C=Nc1ccccc1	-2	19	-2	0	-1	-3
O=C(/C=C/c1cn(CC(O)CN2CCCCC2)c2ccccc12)c1cccs1 (stereo not drawn)	-1	-80	-126	-1	63*	-2
Cc1cccc(-c2cccc3c4c([nH]c23)[C@@H]2C[C@H](N(C)C(=O)c3ccccc3F)[C@H]([C@H](C)O)CN2CC4)c1	0	x	x	0	x	-4
SMILES	DDE Tn6 FP inh	CRFR2-BP antag	NRP1-CendR mod	KLK7 zymogen act	CRFBP-R2 agonist	DDE Tn7 FP inh
CSc1snnc1-c1ccccc1	2	-15	10	-1	2	-2
COc1ccc(Cl)cc1NC(=O)c1[nH]c(C)c(C(C)=O)c1C	2	9	2	0	2	2
C[C@]12c3[nH]c4cc(-c5ccco5)ccc4c3CCN1C(=O)[C@@H](CC(=O)NCCC1=CCCCC1)C[C@@H]2C(=O)N1CCCCC1	0	15	-6	-2	1	0
CCCC(=O)Nc1ccc(-c2nc3cc(C)c(C)cc3o2)c(O)c1	-1	75*	0	-13	3	-1
CCOC(=O)C1CCCCN1Cc1ccc(OC)c(OC)c1 (stereo not drawn)	-6	-6	-12	7	-2	0
C=C(C)COc1ccc(-c2[nH]ncc2-c2ccccc2)c(O)c1	-8	9	25*	0	2	-4
Cc1onc(-c2ccccc2)c1C(=O)NNC(=S)NC(=O)c1ccc(Br)cc1	4	-39	6	0	150*	-6
C/C(=N/NC(=O)c1ccncc1)c1cc2ccc(O)cc2oc1=O	-9	-38	121	8	191*	13
COCCCNC(=O)C[C@H]1C[C@@]2(C(=O)OC)C(=C[C@H](COCc3ccccc3)O[C@@H]2C)N(Cc2ccc3c(c2)OCO3)C1=O	2	x	x	0	x	-6
FC(F)Oc1ccc(NC(=S)NCc2ccccc2)cc1	-6	22	-4	0	0	-2
CNc1nc2[nH]c(=O)c3c(c2s1)OC(N)=C(C#N)C3c1cccc(F)c1 (stereo not drawn)	3	-157	-36	0	103*	-5
O=C(CC1C(=O)NCCN1Cc1ccc(F)c(F)c1)NCCn1cccn1 (stereo not drawn)	-4	-11	28*	0	0	-2
Cc1cc(NC(=O)c2cccs2)ccc1NC(=O)Cc1ccccc1	6	3	-2	3	-1	-2
COc1ccc(C(=O)NCCN2CCN(C(=O)c3ccc(OC)c(OC)c3)CC2)cc1OC	7	-5	1	0	1	6
CCNc1nc(N)c([N+](=O)[O-])c(Nc2cccc(Cl)c2)n1	1	x	x	x	x	0
CCC1=C(OC(=O)N(CC)CC)N2C(=O)OC(=NCC3CC3)[C@]2(Cc2ccccc2)[C@H]2C1=CC[C@H]1C(=O)N(c3ccccc3)C(=O)[C@H]12	-6	-1	4	1	3	-5
CCn1c2ccccc2c2cc([N+](=O)[O-])ccc21	0	10	29*	-1	-1	-3
Cn1ccnc1SCC(=O)Nc1ccc(Cl)cn1	-4	-2	18*	0	-1	1
CCC(c1nnnn1Cc1ccccc1)N(Cc1ccco1)Cc1cc2cc(OC)ccc2[nH]c1=O (stereo not drawn)	1	-5	10	0	0	1
COc1cccc(CNC(=O)CN(c2ccc(C(C)C)cc2)S(=O)(=O)c2c(C)noc2C)c1	-6	110*	-2	0	2	6
CN(C)c1ccc(/C=C(\C#N)C(=O)Nc2nc3c(s2)CCN(Cc2ccccc2)C3)cc1	1	-459	126	1	345*	-10
